# pIC50: −log10 of the molar value.
# Key:
# [1] = target: T1, Human immunodeficiency virus type 1 reverse transcriptase (Human immunodeficiency virus 1, UniProt Q72547); assay: Inhibition of RNase H activity of full length recombinant HIV1 reverse transcriptase assessed as reduction in nonspecific internal cleavage using HTS1 substrate; settings: read-out: IC50
# Outline: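 Recombinant p66/p51 RT heterodimer. Fluorescent RNA/DNA duplex substrate HTS-1 measures internal cleavage. IC50 is the mean of at least three independent experiments.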
# [2] = target: T1, Human immunodeficiency virus type 1 reverse transcriptase; assay: Inhibition of RNase H activity of full length recombinant HIV1 reverse transcriptase assessed as reduction in DNA 3'-end cleavage using HTS2 substrate; settings: for pIC50: read-out: IC50
# Outline: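 Recombinant p66/p51 RT heterodimer. Fluorescent RNA/DNA duplex substrate HTS-2 reports DNA 3′-end-directed (polymerase-dependent) cleavage. IC50 is the mean of at least three independent experiments.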
# [3] = target: T1, Human immunodeficiency virus type 1 reverse transcriptase; assay: Inhibition of RNase H activity of full length recombinant HIV1 reverse transcriptase assessed as reduction in RNA 5'-end directed cleavage using HTS3 substrate; settings: for pIC50: read-out: IC50
# [4] = target: T1, Human immunodeficiency virus type 1 reverse transcriptase; assay: Inhibition of polymerase activity of HIV1 reverse transcriptase using poly(rA)-oligo(dT)16 and [3H]-TTP incubated for 20 mins by liquid scintillation spectrometry; settings: for pIC50: read-out: IC50
# Outline: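 Reaction mix: 10 µM [3H]-TTP, 40 nM poly(rA)-oligo(dT)16, 50 mM Tris-HCl pH 7.4 (37°C), 60 mM KCl, 5 mM MgCl2. Started with 10 nM RT; 20 min at 37°C. Quenched in ice-cold 10% TCA with 20 mM sodium pyrophosphate, then glass-fibre filtered and washed with TCA and ethanol. Label incorporation read by liquid scintillation.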
# [5] = target: T1, Human immunodeficiency virus type 1 reverse transcriptase; assay: Inhibition of re-constituted HIV1 reverse transcriptase RNase H domain fragment; settings: read-out: IC50
# Outline: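 Secondary check using a catalytically active, isolated HIV RNase H domain fragment (reconstituted) with duplex substrate HTS-1.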
# [6] = Toxicity against human HeLa P4/R5 cells; assay type: cell-based
Compound,pIC50 [1],IC50 [2],pIC50 [3],pIC50 [4],pIC50 [2],pIC50 [5],IC50 [4],CC50 [6],IC50 [3]
Cn1c(Oc2ccccc2-c2ccc(Cl)cc2)cc(=O)n(O)c1=O,5.48,Not Active,4.89,4.85,,,,,
COc1cc(OC)cc(-c2cccc(Nc3cc(=O)n(O)c(=O)n3C)c2)c1,6.22,,5.40,,5.55,5.85,Not Active,10 µM,
COc1ccc(-c2cccc(Nc3cc(=O)n(O)c(=O)n3C)c2)cc1OC,6.30,,5.52,5.24,5.66,6.05,,10 µM,
COc1ccccc1-c1cccc(Oc2cc(=O)n(O)c(=O)n2C)c1,5.60,Not Active,4.89,,,5.36,Not Active,6 µM,
Cn1c(Oc2ccccc2-c2ccccc2O)cc(=O)n(O)c1=O,4.96,Not Active,,,,,Not Active,,Not Active
Cn1c(Oc2cccc(-c3cccc(C#N)c3)c2)cc(=O)n(O)c1=O,6.05,,5.34,,5.17,,Not Active,,
O=c1cc(Nc2ccc(-c3ccc(Cl)cc3)cc2)[nH]c(=O)n1O,6.33,,6.22,6.00,6.18,,,,
Cn1c(Oc2ccc(-c3ccc(C#N)cc3)cc2)cc(=O)n(O)c1=O,5.60,,5.33,,4.96,,Not Active,,
O=c1cc(Nc2ccc(-c3ccccc3O)cc2)[nH]c(=O)n1O,6.62,,6.34,6.08,6.31,,,,
COc1ccc(-c2ccc(Nc3cc(=O)n(O)c(=O)n3C)cc2)c(OC)c1,5.82,,5.28,,5.37,,Not Active,,
Cc1ccc(-c2cccc(Nc3cc(=O)n(O)c(=O)n3C)c2)cc1,5.77,,5.21,4.77,5.14,,,,
Cn1c(Oc2cccc(-c3ccc(C#N)cc3)c2)cc(=O)n(O)c1=O,5.92,,5.41,,5.16,,Not Active,,
Cn1c(Oc2ccc(-c3ccncc3)cc2)cc(=O)n(O)c1=O,5.43,Not Active,5.00,,,,Not Active,,
COc1ccccc1-c1ccc(Nc2cc(=O)n(O)c(=O)n2C)cc1,5.55,,5.05,,5.03,,Not Active,,
O=c1cc(Nc2ccc(-c3ccc(O)cc3)cc2)[nH]c(=O)n1O,6.74,,6.43,6.09,6.35,,,,
Cn1c(Oc2ccc(-c3ccc(Cl)cc3)cc2)cc(=O)n(O)c1=O,5.62,Not Active,4.96,,,,Not Active,,
O=c1cc(Nc2cccc(-c3ccc(Cl)cc3)c2)[nH]c(=O)n1O,6.66,,6.43,6.07,6.35,,,,
O=c1nc(Nc2ccc(-c3cnc4ccccc4c3)cc2)c2cccnc2n1O,,,,,,,,2 µM,
Cn1c(Oc2ccc(-c3cccc(C#N)c3)cc2)cc(=O)n(O)c1=O,5.72,,4.96,,4.89,,Not Active,,
O=c1cc(Nc2ccc(-c3cccc(O)c3)cc2)[nH]c(=O)n1O,6.66,,6.40,6.10,6.37,,,,
Cn1c(Oc2ccc(-c3ccc(C(F)(F)F)cc3)cc2)cc(=O)n(O)c1=O,5.21,Not Active,,,,,Not Active,,Not Active
Cc1noc(C)c1-c1ccccc1Nc1cc(=O)n(O)c(=O)n1C,5.18,Not Active,,,,,Not Active,,Not Active
Cn1c(Nc2cccc(-c3ccc(O)cc3)c2)cc(=O)n(O)c1=O,6.12,,5.57,4.92,5.42,,,,

# Source: ChEMBL document CHEMBL4428027, “3-Hydroxypyrimidine-2,4-diones as Selective Active Site Inhibitors of HIV Reverse Transcriptase-Associated RNase H: Design, Synthesis, and Biochemical Evaluations” (J Med Chem, 2016)
